Most compounds without a hit are left out; they make up all but 2.6% or so of the library.
PolyA inh: polyadenylation inhibitors in yeast reporter cells, primary screen, luminescence, S. cerevisiae | S. cerevisiae SKY197-pL101 polyadenylation reporter, beta-gal luminescence; efflux-impaired pdr1/pdr3 knockout yeast; score 100 = 6 SD above DMSO | activity score, % at 12 µM | hit rate 0.02% among 300,000 | AID 1875, 2009;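 active means lowest replicate activity score at least 50, where 100 means six control SD above control mean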;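 further: yeast exposed to compound for 9 h at 30 °C; higher score means more reporter readthrough which indicates perturbed polyadenylation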
CHT block: inhibitors of human choline transporter CHT | CHT-expressing cells, membrane potential dye, choline response; hits give low values | hit rate 0.86% among 310,000 | B-score at 10 µM;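 active means B-score over 3 SD under the library average, and starting fluorescence ratio not unusually high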;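 further: choline stimulus applied at its EC90 after an EC20 pre-addition; B-score computed on integrated fluorescence ratio after choline addition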
Target sequence (Q9GZV3 whole entry, looked up): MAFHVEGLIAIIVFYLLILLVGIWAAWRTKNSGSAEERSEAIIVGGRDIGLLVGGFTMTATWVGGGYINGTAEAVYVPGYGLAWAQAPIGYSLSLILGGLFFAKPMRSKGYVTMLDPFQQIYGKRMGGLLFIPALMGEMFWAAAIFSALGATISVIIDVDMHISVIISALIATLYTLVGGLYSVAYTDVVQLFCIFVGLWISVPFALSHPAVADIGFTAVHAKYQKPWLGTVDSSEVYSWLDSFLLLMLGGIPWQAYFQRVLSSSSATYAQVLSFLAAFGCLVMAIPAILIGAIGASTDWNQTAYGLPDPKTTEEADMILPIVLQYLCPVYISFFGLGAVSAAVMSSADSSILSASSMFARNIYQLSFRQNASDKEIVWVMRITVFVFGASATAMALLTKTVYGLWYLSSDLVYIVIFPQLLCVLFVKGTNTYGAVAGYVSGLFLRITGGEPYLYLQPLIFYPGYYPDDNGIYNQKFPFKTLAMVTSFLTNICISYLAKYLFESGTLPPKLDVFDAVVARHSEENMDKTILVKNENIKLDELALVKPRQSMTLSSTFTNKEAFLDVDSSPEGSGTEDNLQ
T cruzi repl: inhibitors of intracellular T. cruzi growth, primary screen, luminescence, NIH3T3 host cells; T. cruzi beta-gal in NIH3T3, 90 h; inhibition, % (concentration not given with the values); hit rate 1.4% among 300,000; AID 1885, 2009;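 active means mean inhibition across valid replicates above about 55%, limit read from the data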;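 further: signal also drops with host cell toxicity which is not excluded here; 0% = plate median of DMSO wells and 100% = zero luminescence signal; higher percent means less beta-gal luminescence so fewer parasites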
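Assay system: NIH/3T3 fibroblasts plus reporter T. cruzi. Amount: NIH/3T3 cells, 5,000 per well. Buffer or medium: DMEM, 2% fetal bovine serum. Doses: compound pinned at 50 nL/well, DMSO. Schedule: ≥90 h infection period, 3 h prior cell attachment. Signal: luminescent β-galactosidase signal after 60 min lysis. Read-out: parasite load inhibition, %.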
CHT allo act: CHT positive allosteric modulators, primary screen, cell-based, membrane potential dye, choline EC20; CHT-expressing cells; hits give high values; LV-AA mutant CHT in HEK293 cells; hit rate 0.49% among 310,000; High affinity choline transporter 1 (Homo sapiens), Q9GZV3; B-score at 10 µM;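 active means initial fluorescence not abnormally high and integrated response B-score, plate-corrected, over 3 SD above library mean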
Starred values were filed as active, the others as inactive; i = inactive; ? = inconclusive; · = no result given.

SMILES	PolyA inh	CHT block	T cruzi repl	CHT allo act
COc1ccccc1CN1C[C@@H]2C[C@@H](c3ccc(C)c(C)c3)N3CCC[C@@]23C1=O	-3	i	68*	i
CCN(C(=O)c1nn(-c2ccc(OC)cc2)c(=O)c2c1c1ccccc1n2C)c1ccc(OC)cc1	-7	i	26	i
COCCN1C=C(C(=O)OC)C(c2ccc3c(c2)OCO3)C(C(=O)OC)=C1	2	i	3	i
Cc1ccc2nc(N(CCCN(C)C)C(=O)c3ccc(S(=O)(=O)N4CCOCC4)cc3)sc2c1	7	i	60*	i
COC(=O)c1c(NC(=O)CN2CCN(Cc3ccc4c(c3)OCO4)CC2)sc(C)c1C	2	i	59*	i
CC(=O)N/N=C(/C)c1ccc(NC(=O)c2csc(C)c2C)cc1	-4	i	-21	i
COc1ccc(Cl)cc1S(=O)(=O)NC(C)C(=O)NCc1ccc2c(c1)OCO2 (stereo not given)	5	i	19	i
COc1ccc(/C=C2\Sc3ccc(C(=O)NC4CC4)cc3N(C)C2=O)cc1OC	2	i	8	i
COc1ccc(-c2cc(=O)c3cc(OC)ccc3o2)cc1	20	i	18	i
C#CC[N+](C)(C)CC#Cc1ccc(C)cc1	-6	i	1	i
COc1ccccc1-c1cc2nc(C)c(CCC(=O)NCc3ccc(F)cc3)c(C)n2n1	1	i	61*	i
Cc1ccc(COC(=O)c2cc([N+](=O)[O-])ccc2N2CCOCC2)cc1	14	i	29	6.4*
Cc1cc2oc(=O)cc(CN3CCN(S(=O)(=O)/C=C/c4ccccc4)CC3)c2cc1C	1	i	66*	i
O=c1c2cc(NC(=S)NC3CCN(Cc4ccccc4)CC3)ccc2nc2n1CCCCC2	-11	i	38	i
Cc1cc2oc(=O)cc(Cn3ncc(Cl)c(Cl)c3=O)c2cc1Cl	-27	i	57*	i
COc1ccc(N(C(=O)c2cnccn2)C(C(=O)NCc2ccccc2)c2ccc(O)cc2)cc1 (stereo not given)	20	i	-6	i
CN1CCc2nc(SCc3ccc(Cl)cc3)c(C#N)c(-c3cccs3)c2C1	-2	i	58*	i
COc1ccccc1S(=O)(=O)Nc1cc(C)nn1-c1ccc(C)cc1	-1	i	-1	i
CCOC(=O)c1c(-c2ccc(C)o2)csc1NC(=O)CSc1nnnn1-c1ccccc1	-5	i	60*	i
Cc1ccc(NCC(O)C(O)C(O)CO)cc1C (stereo not given)	-4	i	-16	i
CCC(C)NCCCOc1cc(Cl)ccc1Cl (stereo not given)	6	i	3	i
O=C(N/N=C/c1ccc[nH]1)c1sc2ccccc2c1Cl	-2	i	69*	i
CC(=O)c1ccc(NC(=O)C(C)N2CCN(C/C=C/c3ccccc3)CC2)cc1 (stereo not given)	-4	i	39	i
CCOC(=O)c1c(NC(=S)N2CCN(C)CC2)sc(C)c1-c1ccccc1	2	i	61*	i
CN(Cc1ncc[nH]1)Cc1cn(-c2ccccc2)nc1-c1ccc2c(c1)OCO2	21	i	10	i
SMILES	PolyA inh	CHT block	T cruzi repl	CHT allo act
COc1cccc(NC(=O)Cn2c3ccc(F)cc3c3nc4n(c(=O)c32)CCCS4)c1	-1	i	17	i
Cc1ccc(-n2cc(CN(C)Cc3ncc[nH]3)c(-c3cccc(C)c3)n2)cc1	1	i	58*	i
O=C(O)CSc1ncnc2scc(-c3ccccc3)c12	-13	i	4	i
COc1ccccc1CNC(=O)CCNS(=O)(=O)c1ccc2[nH]c(=O)oc2c1	8	i	13	i
COc1ccc(C(=O)N/N=C(\c2ccccc2)c2ccccn2)cc1	-18	i	?	i
Cc1ccc(-n2ncc(C(=O)Nc3cc(Cl)ccc3Cl)c2C2CCNCC2)cc1	3	i	26	i
Cc1cc(OCc2cc(C(=O)N(Cc3nccn3C)C(C)C)no2)cc(C)c1Cl	9	i	-16	i
CCC(C)NS(=O)(=O)c1ccc(NC(=O)C(Sc2ccccc2)c2ccccc2)cc1 (stereo not given)	10	i	58*	i
COc1ccc(C(=O)C2CCCN(Cc3ccc4nonc4c3)C2)c(OC)c1 (stereo not given)	-13	i	70*	i
Cc1cc(C)cc(NC(=O)[C@H](NC(=O)[C@@H]2Cc3ccccc3CN2)c2ccccc2)c1	6	i	22	i
COc1ccc(Cc2n[nH]c(=O)c3ccccc23)cc1OC	4	i	3	i
CC(C)CNC(=O)CC(c1ccccc1)c1ccccc1	-8	i	-8	i
CNc1ccc(Oc2nc([N+](=O)[O-])nn2C)cc1	11	i	69*	i
CN1CCc2c(sc(NC(=O)c3ccc([N+](=O)[O-])o3)c2C(N)=O)C1	3	i	64*	i
Cc1ccnc(SCCn2c(N3CCN(C)CC3)nc3c2c(=O)n(C)c(=O)n3C)n1	16	i	6	i
Cc1nn(-c2ccccc2)c(C)c1/C=N/Nc1nc2ccccc2[nH]1	4	i	66*	i
CC1CC(C)(C)Nc2ccc(N=O)cc21 (stereo not given)	-44	·	98*	·
C(=N\c1ncnc2sccc12)/NOCc1ccccc1	95*	i	-9	i
O=[N+]([O-])c1ccc(Sc2ccccc2Cl)nc1	-6	i	5	i
C(=N\NC1=Nc2cccc3cccc1c23)/c1ccccn1	-65	·	65*	·
Cc1cc(C(=O)CN2C(=O)C(=O)N(Cc3ccccc3)C2=O)c(C)n1-c1ccccc1F	11	i	-20	i
CSc1nc(N)c2c3c(sc2n1)CN(C)CC3	21	i	-3	7.7*
O=C(Nc1ccncc1)Nc1ccccc1Cl	0	i	31	i
CC(C)N1C(=O)C(Cc2nc3ccccc3c(=O)n2-c2ccccc2)c2ccccc21 (stereo not given)	-6	i	47	i
C=CCc1c(C)nc(-c2ccccc2)nc1N/N=C/c1ccccc1	10	i	16	i
CCCCC(=O)NC(c1ccc(N(CC)CC)cc1)c1ccc2cccnc2c1O (stereo not given)	-14	i	68*	i
Cc1cccc(Nc2nc(-c3ccccn3)cs2)n1	-35	i	59*	i
CCN(CC)P(=O)(Nc1ccccc1Br)c1ccc(N(C)C)cc1NC(=O)c1ccco1 (stereo not given)	-9	i	57*	i

Screening data: PubChem, several laboratories
